Activity calls are given as the source filed them. No cut-off for these calls is given here.
Legend:
[1] = tested on: Plasmodium falciparum; assay: Antiplasmodial activity against Plasmodium falciparum Ghana by micro dilution assay; assay type: functional, organism-based
Summary of the method: (§1)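 Intraerythrocytic P. falciparum, strains GHA and K1, in a microdilution assay; tested in duplicate.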

[2] = tested on: Plasmodium falciparum; assay: Antiplasmodial activity against Plasmodium falciparum K1 by micro dilution assay; assay type: functional, organism-based; summary of the method: as §1
[3] = tested on: Plasmodium berghei; assay: Antiplasmodial activity against Plasmodium berghei ANKA infected in mice (Mus musculus) assessed as suppression of parasitaemia at 50 mg/kg, intraperitoneal for 5 consecutive days measured on day 4 post parasitic infection; assay type: functional; conditions: ip, 96 h
Summary of the method: (§2)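 P. berghei (GFP ANKA strain) acute mouse model; intraperitoneal dosing for 5 consecutive days (test compounds 50 mg/kg, chloroquine reference 10 mg/kg). Parasitaemia measured by flow cytometry (10 μL blood in 2000 μL PBS) on days 4, 7 and 14 in survivors, expressed as % reduction versus vehicle-treated infected controls. Survivors counted on days 7, 11, 14 and 25; mean survival time calculated.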

[4] = tested on: Plasmodium berghei; assay: Antiplasmodial activity against Plasmodium berghei ANKA infected in mice (Mus musculus) assessed as mice (Mus musculus) survival at 50 mg/kg, intraperitoneal for 5 consecutive days measured on day 11 post parasitic infection; assay type: functional, organism-based; parameters: dose 50 mg/kg
Summary of the method: (§3)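 P. berghei GFP ANKA acute mouse model. Drug was given intraperitoneally once daily for 5 consecutive days, alongside vehicle-treated infected controls. Mice were watched for clinical and adverse signs and euthanized for welfare if signs became very severe. Surviving animals were counted per group on days 7, 11, 14 and 25, and mean survival time was calculated.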

[5] = tested on: Plasmodium berghei; assay: Antiplasmodial activity against Plasmodium berghei ANKA infected in mice (Mus musculus) assessed as mice (Mus musculus) survival at 50 mg/kg, intraperitoneal for 5 consecutive days measured on day 14 post parasitic infection; assay type: functional, organism-based; parameters: dose 50 mg/kg; summary of the method: as §3
[6] = tested on: Plasmodium berghei; assay: Antiplasmodial activity against Plasmodium berghei ANKA infected in mice (Mus musculus) assessed as mice (Mus musculus) survival at 50 mg/kg, intraperitoneal for 5 consecutive days measured on day 25 post parasitic infection; assay type: functional, organism-based; parameters: dose 50 mg/kg; summary of the method: as §2
[7] = tested on: Plasmodium berghei; assay: Antiplasmodial activity against Plasmodium berghei ANKA infected in mice (Mus musculus) assessed as mean survival time at 50 mg/kg, intraperitoneal for 5 consecutive days; assay type: functional; summary of the method: as §2
[8] = tested on: Plasmodium falciparum; assay: Ratio of fosmidomycin IC50 to compound IC50 for Plasmodium falciparum K1; assay type: functional
[9] = tested on: Plasmodium berghei; assay: Antiplasmodial activity against Plasmodium berghei ANKA infected in mice (Mus musculus) assessed as suppression of parasitaemia at 50 mg/kg, intraperitoneal for 5 consecutive days measured on day 7 post parasitic infection; assay type: functional; conditions: ip, 168 h; summary of the method: as §2
[10] = tested on: Plasmodium berghei; assay: Antiplasmodial activity against Plasmodium berghei ANKA infected in mice (Mus musculus) assessed as suppression of parasitaemia at 50 mg/kg, intraperitoneal for 5 consecutive days measured on day 14 post parasitic infection; assay type: functional; conditions: ip, 336 h; summary of the method: as §2
[11] = Dissociation constant, pKa by NMR titration assay; assay type: physicochemical
Summary of the method: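 The ³¹P NMR chemical shift was recorded across a range of pH values and plotted against pH. Each pKa was taken as the pH at the inflection point of the titration curve, with the second pKa the value of interest.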

[12] = tested on: Plasmodium berghei; assay: Antiplasmodial activity against Plasmodium berghei ANKA infected in mice (Mus musculus) assessed as mice (Mus musculus) survival at 50 mg/kg, intraperitoneal for 5 consecutive days measured on day 7 post parasitic infection; assay type: functional, organism-based; parameters: dose 50 mg/kg; summary of the method: as §2
[13] = tested on: Plasmodium berghei; assay: Antiplasmodial activity against Plasmodium berghei ANKA infected in mice (Mus musculus) assessed as suppression of parasitaemia at 10 mg/kg, intraperitoneal for 5 consecutive days measured on day 4 post parasitic infection; conditions: ip, 96 h, read-out: INH
[14] = tested on: Plasmodium berghei; assay: Antiplasmodial activity against Plasmodium berghei ANKA infected in mice (Mus musculus) assessed as mice (Mus musculus) survival at 10 mg/kg, intraperitoneal for 5 consecutive days measured on day 7 post parasitic infection; assay type: functional, organism-based; parameters: dose 10 mg/kg; summary of the method: as §3
[15] = tested on: Plasmodium berghei; assay: Antiplasmodial activity against Plasmodium berghei ANKA infected in mice (Mus musculus) assessed as mice (Mus musculus) survival at 10 mg/kg, intraperitoneal for 5 consecutive days measured on day 11 post parasitic infection; assay type: functional, organism-based; parameters: dose 10 mg/kg; summary of the method: as §3
[16] = tested on: Plasmodium berghei; assay: Antiplasmodial activity against Plasmodium berghei ANKA infected in mice (Mus musculus) assessed as mice (Mus musculus) survival at 10 mg/kg, intraperitoneal for 5 consecutive days measured on day 14 post parasitic infection; assay type: functional, organism-based; parameters: dose 10 mg/kg; summary of the method: as §3
[17] = tested on: Plasmodium berghei; assay: Antiplasmodial activity against Plasmodium berghei ANKA infected in mice (Mus musculus) assessed as mean survival time at 10 mg/kg, intraperitoneal for 5 consecutive days; assay type: functional; summary of the method: as §2

Row | SMILES | IC50 [1] [nM] | IC50 [2] [nM] | inhibition in vivo at 50 mg/kg [3] [%] | Activity [4] | Activity [5] | Activity [6] | MST [7] [days] | Ratio IC50 [8] | inhibition in vivo at 50 mg/kg [9] [%] | inhibition in vivo at 50 mg/kg [10] [%] | pKa [11] | Activity [12] | inhibition in vivo at 10 mg/kg [13] [%] | Activity [14] | Activity [15] | Activity [16] | MST [17] [days]
1 | O=CN(O)CCC(c1ccc(Cl)c(Cl)c1)P(=O)(O)O (stereo not drawn) | 600 | 160 | 46 | inactive | inactive | inactive | 7 | – | – | – | – | – | – | – | – | – | –
2 | CN(O)C(=O)CCC(F)P(=O)(O)O.N.N (racemic) | 730 | 310 | 85 | – | – | inactive | 11.7 | 5 | 42 | 41 | – | – | – | – | – | – | –
3 | CC(=O)N(O)CCC(Cl)P(=O)(O)O.N.N (racemic) | 820 | 300 | – | – | – | – | – | 5 | – | – | ≤ 6 | – | – | – | – | – | –
4 | CC(=O)N(O)CCC(F)P(=O)(O)O.N.N (racemic) | 700 | 290 | 88 | – | – | inactive | 15.8 | 5 | 62 | 32 | ≤ 6 | Active | – | – | – | – | –
5 | CCN(CC)CCCC(C)Nc1ccnc2cc(Cl)ccc12 (stereo not drawn) [CHLOROQUINE] | – | – | – | – | – | – | – | – | – | – | – | – | 100 | Active | Active | Active | 20.7
6 | O=CN(O)CCCP(=O)(O)O [FOSMIDOMYCIN] | – | 1730 | 82 | – | – | – | 11.5 | – | – | – | – | Active | – | – | – | – | –
7 | CC(=O)N(O)CCCP(=O)(O)O [FR-900098] | – | 420 | 93 | – | – | – | 10.8 | – | – | – | 7.35 | Active | – | – | – | – | –

Source: ChEMBL document CHEMBL1155443, “Synthesis and evaluation of alpha-halogenated analogues of 3-(acetylhydroxyamino)propylphosphonic acid (FR900098) as antimalarials” (J Med Chem, 2010)
